Source: PubChem (several laboratories)
In the library only some 2.1% were active in any assay of this set; here they are far more common.
HTR2A ag: activates the mouse 5-HT2A serotonin receptor; actives 0.66% (n = 360,000); AID 624169; P35363; CHO-K1 mHTR2A beta-arrestin complementation, luminescence; percent of 30 µM serotonin response; activation, % at 7.6 µM;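 active = activation above a run cutoff, the mean activation of all tested compounds plus 3 SD, cut at about 14% in these data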;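 also: 0% = plate median of compound wells and 100% = 30 µM serotonin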
CCR6 antag: antagonists of human CCR6 receptor; P51684; CHO-K1 CCR6 PathHunter beta-arrestin, luminescence, CCL20-stimulated; inhibition, % at 20 µM; actives 0.49% (n = 340,000); AID 493098;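 active = compounds whose inhibition of the agonist-driven luminescence signal at 20 µM reaches about 50%, limit read from the data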;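 also: cells stimulated with CCL20 at 14 nM final; plate controls were DMSO with CCL20 for no effect and DMSO without agonist for full effect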
EBI2 block: EBI2 (human) antagonism. AID 651636. EBI2 beta-arrestin recruitment, luminescence, 7a,25-OHC stimulated. P32249. actives 0.81% (n = 360,000). inhibition, % at 5 µM; in the data active = inhibition above about 38%;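 also: enzyme fragment complementation signal reports receptor beta-arrestin coupling in cells; 0% = agonist plus DMSO wells and 100% = wells without agonist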
APJ antag: blocks the human apelin receptor APJ. CHO-K1 APJ beta-arrestin complementation, luminescence. inhibition, % at 20 µM. P35414. actives 0.32% (n = 330,000);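 active = inhibition above about 40% at 20 µM, limit read from the data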;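 also: cells challenged with 10 nM apelin-13 agonist together with compound; plate controls were apelin-13 plus DMSO wells for no effect and DMSO wells lacking apelin-13 for full effect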
Target sequence (P35414 whole entry, looked up): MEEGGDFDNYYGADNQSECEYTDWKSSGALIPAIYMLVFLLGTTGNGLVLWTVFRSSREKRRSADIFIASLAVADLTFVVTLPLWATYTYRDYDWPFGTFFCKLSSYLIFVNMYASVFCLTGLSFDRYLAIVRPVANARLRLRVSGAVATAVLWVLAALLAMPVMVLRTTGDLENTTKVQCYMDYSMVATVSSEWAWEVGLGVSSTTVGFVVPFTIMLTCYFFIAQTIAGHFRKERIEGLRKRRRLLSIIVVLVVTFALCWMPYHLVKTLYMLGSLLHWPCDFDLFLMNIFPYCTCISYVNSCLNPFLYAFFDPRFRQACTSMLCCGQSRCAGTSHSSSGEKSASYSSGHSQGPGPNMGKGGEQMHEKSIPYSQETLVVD
CXCR6 block: blocks human CXCR6 beta-arrestin recruitment. O00574. CHO-K1 PathHunter CXCR6 beta-arrestin, luminescence. inhibition, % at 20 µM. actives 0.36% (n = 360,000). AID 602244; in the data active = inhibition above about 34%, passing the limit was not always enough;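 also: antagonist mode with CXCL16 agonist at 10 nM final; 0% = 10 nM CXCL16 with DMSO and 100% = unstimulated wells without agonist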
Target sequence (O00574 whole entry, looked up): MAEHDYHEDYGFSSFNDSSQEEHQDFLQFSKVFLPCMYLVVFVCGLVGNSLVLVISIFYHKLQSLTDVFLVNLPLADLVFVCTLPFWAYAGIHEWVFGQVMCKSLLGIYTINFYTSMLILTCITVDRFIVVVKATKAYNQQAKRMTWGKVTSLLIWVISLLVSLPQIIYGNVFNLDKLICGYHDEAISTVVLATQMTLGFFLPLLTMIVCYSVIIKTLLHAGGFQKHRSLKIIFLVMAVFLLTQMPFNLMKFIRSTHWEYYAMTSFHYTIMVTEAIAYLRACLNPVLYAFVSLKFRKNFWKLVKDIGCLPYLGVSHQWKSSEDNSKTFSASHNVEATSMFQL
APJ agonist: APJ receptor agonism. P35414. CHO-K1 APJ PathHunter beta-arrestin, luminescence; 0% DMSO wells, 100% apelin. activation, % at 20 µM. actives 0.11% (n = 330,000). AID 2520;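 active = activation more than six SD over the plate average, tested at 20 µM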;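 also: 0% = DMSO alone and 100% = apelin-13 at 10 nM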
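Incubation: overnight seeding, 90 min compound at 25 °C, 1 h detection; test system: PathHunter CHO-K1 APJ (AGTRL-1) beta-arrestin reporter cells; amount: 1000 cells/well; doses: one dose, 20 µM compound, 1% DMSO; measured by: beta-gal luminescence; measure: agonist-driven arrestin binding to APJ; benchmarks: negative DMSO alone, positive Apelin-13 at 10 nM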
OPRM1 ag: OPRM1 agonism in mouse HTR2A counterscreen; activation, % at 9.3 µM; U2OS OPRM1 beta-arrestin PathHunter, luminescence; DMSO 0%, DAMGO 9.3 µM 100%; actives 5.3% (n = 2,300); AID 624380; shares compounds with HTR2A ag;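 active = mean activation above the mean of DMSO-only wells plus 3 SD, cut at about 0.5% in these data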
m5-HT2A ag conf: confirmation of mouse HTR2A serotonin receptor agonists; shares compounds with HTR2A ag; CHO-K1 PathHunter beta-arrestin recruitment, luminescence; DMSO 0%, 30 µM serotonin 100%; activation, % at 7.6 µM; actives 19% (n = 2,300);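 active = mean activation across triplicates above the hit threshold derived in the original primary screen, cut at about 15% in these data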
* marks the source's active call; other numbers are inactive results; / = no result given.

SMILES	HTR2A ag	CCR6 antag	EBI2 block	APJ antag	CXCR6 block	APJ agonist	OPRM1 ag	m5-HT2A ag conf
COc1cc(/C=C/C(=O)NC(=O)c2ccccc2O)ccc1O	3.0	19.0	11.7	19.1	-0.4	-10.7	/	/
Cc1ccc(NC(=O)COC(=O)CN2C(=O)NC(C)(C)C2=O)cc1S(=O)(=O)N1CCOCC1	23.9*	-1.9	1.8	6.4	-3.0	-0.8	0.0	-4.2
CC(C)=CC(=O)N1CC[C@@H](N2CCN(c3ccccc3F)CC2)[C@H](O)C1	16.6*	10.3	6.1	-8.6	-4.4	-3.2	-0.2	43.4*
CC1CN(C(=O)COC(=O)/C=C/c2ccc(C(F)(F)F)cc2)CC(C)O1 (centres undefined)	3.2	-3.1	3.6	-5.1	-2.0	-4.4	/	/
COc1ccc(C2/C(=C(\O)c3ccc4c(c3)OCCO4)C(=O)C(=O)N2Cc2cccnc2)cc1OC (centres undefined)	19.9*	1.6	-8.8	20.6	7.2	-0.6	-0.6	0.3
COc1cc2oc3ccc(C#Cc4ccc(N)cc4)cc3c(=O)c2cc1OC	4.1	-1.5	-3.9	/	-7.5	/	/	/
Cc1nn(C)c(C)c1S(=O)(=O)N(CC(=O)NCCCOC(C)C)c1ccc(C(C)C)cc1	-1.4	-3.9	-8.5	11.2	1.7	-2.3	/	/
Cc1c(C(=O)N2CCN(c3ccc(C(F)(F)F)cn3)CC2)oc2ccccc12	1.8	-6.9	20.6	-2.3	-3.3	-0.5	/	/
COc1cccc(CNS(=O)(=O)c2cc3c4c(c2)CCN4C(=O)CC3)c1	17.6*	-5.2	4.4	-56.3	-5.6	0.0	-0.6	-3.2
Cn1c2c(c3ccccc31)CCN(CCCCN1CCN(c3ccccc3)CC1)C2=O	21.0*	4.5	19.6	/	-3.3	/	-0.3	39.8*
Cc1cc(=O)n2nc(N3CCC(C(=O)NCc4ccco4)CC3)sc2n1	4.5	4.9	3.4	8.7	-2.4	-0.3	/	/
CSC[C@H](NC(=O)COc1cc2c(c3oc(=O)c(C)c(C)c13)CCC(C)(C)O2)C(=O)O	6.9	5.0	0.2	-2.6	-1.2	-2.4	/	/
COc1cc2c(c(OC)c1OC)-c1ccc(N(C)CC(OC)OC)c(=O)cc1[C@@H](NC(C)=O)CC2	25.2*	-4.0	-2.6	7.4	-6.1	-2.6	-0.6	-3.8
COc1ccc2oc(C(=O)N3CCN(C(=O)c4ccco4)CC3)c(C)c2c1	14.5*	-0.9	14.4	22.2	-11.0	-3.1	-0.5	-2.0
COc1ccc(OC)c2c(C)cc(N3CCCN(C)CC3)nc12	-3.0	-15.2	-10.9	-4.7	10.1	-3.2	/	/
COc1ccc(CC(=O)OCC(=O)Nc2ncc(Cl)c(C)c2Cl)cc1	14.6*	8.0	-4.1	13.5	6.8	-4.3	-0.4	-2.9
COc1ccc(OC)c(S(=O)(=O)N(C)CC(=O)N2CCc3ccccc3C2)c1	4.3	11.8	-25.4	9.8	4.7	-3.5	/	/
Cc1cc(C)c(C)c(S(=O)(=O)N2CCN(C(=O)c3ccccn3)CC2)c1C	15.8*	-4.0	-1.1	-12.4	-6.5	-4.2	1.1*	4.0
NS(=O)(=O)c1ccc(CNS(=O)(=O)c2cc(C(=O)O)ccc2Cl)cc1	-1.1	14.7	-6.2	15.6	-6.0	-1.8	/	/
NC(=O)c1cc(S(=O)(=O)N2CCN(c3cccc(Cl)c3)CC2)cs1	14.6*	-4.3	0.9	11.9	-3.4	-1.0	-0.3	-4.3
CCn1c(C2CC(=O)N(Cc3ccccc3)C2)nc2ccccc21 (centres undefined)	40.5*	9.0	11.6	-0.5	1.6	6.9	-0.2	-3.8
OC(COCc1ccc(Cl)cc1)CN1CCN(c2ccccn2)CC1 (centres undefined)	18.1*	-6.3	3.1	8.8	-8.5	-3.8	-0.7	98.9*
CC1(C(=O)Nc2ccc3[nH]ncc3c2)CCN1C(=O)C/C=C/c1ccccc1 (centres undefined)	-3.3	/	20.6	/	-0.6	/	/	/
COC(=O)[C@@]1(Cc2ccc(F)cc2)[C@H]2c3cc(C(=O)N(C)C)n(CCc4c[nH]c5ccc(O)cc45)c3C[C@H]2CN1C(=O)c1ccccc1	25.8*	/	6.9	/	-7.2	/	0.0	10.6
COc1ccccc1C(=O)NNC(=O)C1CC=CCC1 (centres undefined)	18.8*	10.6	-4.4	17.7	1.9	-2.5	-0.6	0.7
SMILES	HTR2A ag	CCR6 antag	EBI2 block	APJ antag	CXCR6 block	APJ agonist	OPRM1 ag	m5-HT2A ag conf
CCOC(=O)c1[nH]c2ccc(OC)cc2c1NC(=O)CCN1CCSCC1	-1.9	-2.2	-3.8	1.6	-2.0	-0.4	/	/
O=C1c2ccccc2C(=O)N1c1ncccn1	21.9*	-11.0	-15.7	1.2	-1.9	-5.2	-0.1	2.8
COc1ccc2oc(C(=O)OCC(=O)N3CCCC(C)C3)c(C)c2c1 (centres undefined)	19.9*	21.3	-11.4	11.7	-1.1	-3.2	-0.6	-3.2
CC(C)c1nc2sc3c(=O)[nH]cnc3c2c2c1CCC2	1.5	3.4	2.6	2.5	-8.4	-1.0	/	/
Cc1ccsc1/C=N/NC(=O)CNC(=O)c1ccc(S(=O)(=O)N(C)C)cc1	-0.7	16.1	8.2	13.9	-0.5	-1.4	/	/
Cc1cc(-n2c(C)c3c(C)nnc(C)c3c2C)ccc1N	/	5.4	/	11.0	/	-1.2	/	/
O=C(Nc1cccc(Cl)c1)c1nc[nH]c1C(=O)NCc1ccccc1	-2.2	11.7	-32.0	0.8	22.0	-2.1	/	/
CCOC(=O)[C@]12CCCC=C1N(Cc1cccc3ccccc13)C(=O)[C@H](CC(=O)N1CCC(c3ccccc3)CC1)C2	17.0*	/	20.2	/	8.0	/	-0.6	-1.8
C[N+](C)(CCOc1ccccc1)Cc1ccccc1	35.4*	-7.9	-18.3	/	-29.5	/	1.6*	3.0
CCc1nc2c(OCC(=O)c3ccc(F)cc3)cccn2c1N(C)C(=O)C(C)C	24.3*	/	-4.4	/	-0.7	/	-0.5	-4.6
CSc1cccc(NC(=S)Nc2ccc(F)cc2)c1	4.0	-10.1	-3.6	5.3	10.7	0.7	/	/
O=C(c1cc2ccccc2oc1=O)N(Cc1ccccc1)C1CCS(=O)(=O)C1 (centres undefined)	4.7	0.4	-1.5	-6.7	12.8	2.2	/	/
